From ChEMBL document CHEMBL3407462, “Further insights into the SAR of α-substituted cyclopropylamine derivatives as inhibitors of histone demethylase KDM1A” (Eur J Med Chem, 2015)
Calls of active or inactive are those of the source. The rule behind the calls is not given here.

target: LSD1/CoREST complex (Homo sapiens) (UniProt O60341+Q9UKL0); assay: Inhibition of human recombinant KDM1A/CoREST complex expressed in Escherichia coli using mono-methylated H3-K4 peptide containing 21 amino acids as substrate up to 100 uM preincubated for 15 mins followed by substrate addition measured for 12 mins by fluorescence assay
How it was run: (§1)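 KDM1A/CoREST co-purified from E. coli as separate proteins; 20 nM complex preincubated 15 min at RT with inhibitor, 50 µM Amplex UltraRed and 0.023 µM HRP in 50 mM Tris-HCl pH 8.0, 0.05 mg/ml BSA. Reaction started with 4.5 µM H3K4me1 21-mer peptide. H2O2 release read by fluorescence (ex 510/em 595 nm) for 12 min, aerobic. Tested twice in duplicate; IC50 reported.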

Sequence of LSD1/CoREST complex (Homo sapiens) (Q9UKL0 whole entry, looked up, other chains not shown): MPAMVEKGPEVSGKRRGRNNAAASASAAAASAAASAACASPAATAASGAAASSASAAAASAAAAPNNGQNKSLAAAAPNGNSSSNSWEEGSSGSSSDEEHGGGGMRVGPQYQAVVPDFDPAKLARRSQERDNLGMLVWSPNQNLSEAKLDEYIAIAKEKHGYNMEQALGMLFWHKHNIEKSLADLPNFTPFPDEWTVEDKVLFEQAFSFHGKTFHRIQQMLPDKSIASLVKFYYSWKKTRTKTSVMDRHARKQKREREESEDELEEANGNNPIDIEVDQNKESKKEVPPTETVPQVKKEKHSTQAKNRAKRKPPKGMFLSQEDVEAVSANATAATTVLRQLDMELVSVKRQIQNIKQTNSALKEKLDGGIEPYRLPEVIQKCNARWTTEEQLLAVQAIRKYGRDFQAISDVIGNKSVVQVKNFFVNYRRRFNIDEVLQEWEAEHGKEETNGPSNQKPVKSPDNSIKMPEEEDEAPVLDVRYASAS

For `O=C1COC[C@]2(C[C@H]2c2ccccc2)N1`, which inhibition is on record?
The inhibition was “inactive”.

With `O=C1NCCN[C@]12C[C@@H]2c1ccccc1` as the molecule, how does the inhibition read?
Its inhibition is “inactive”.

target: LSD1/CoREST complex (Homo sapiens, UniProt O60341); assay: Inhibition of human recombinant KDM1A/CoREST complex expressed in Escherichia coli using mono-methylated H3-K4 peptide containing 21 amino acids as substrate preincubated for 15 mins followed by substrate addition measured for 12 mins by fluorescence assay; how it was run: as §1

For `CC[C@]1(N)C[C@@H]1c1ccccc1Br` (mixture of isomers), which IC50 is on record?
Its IC50 is 0.35 µM.

For `CC[C@]1(N)C[C@@H]1c1ccc(F)cc1` (mixture of isomers), which IC50 is on record?
Its IC50 is 1.02 µM.

How did the IC50 turn out when `CC[C@]1(N)C[C@@H]1c1cccc(OC)c1` (mixture of isomers) was run?
Its IC50 is 0.123 µM.

`CC[C@]1(N)C[C@@H]1c1ccc(Cl)cc1` (mixture of isomers) was tested. Which IC50 did it give?
Its IC50 is 0.178 µM.

For `CC[C@]1(N)C[C@@H]1c1cccc(F)c1` (mixture of isomers), which IC50 is on record?
Its IC50 is 0.079 µM.

For `CC[C@]1(N)C[C@@H]1c1ccc(Br)cc1` (mixture of isomers), which IC50 is on record?
Its IC50 is 0.121 µM.

Which IC50 does the source give for `N[C@@]1(CCc2ccccc2)C[C@@H]1c1cccc(Br)c1` (mixture of isomers) here?
The IC50 was 0.094 µM.

For `N[C@@]1(CCc2ccccc2)C[C@@H]1c1ccc(F)cc1` (mixture of isomers), which IC50 is on record?
The IC50 was 0.173 µM.

Which IC50 does the source give for `N[C@@]1(Cc2ccc3ccccc3c2)C[C@@H]1c1ccc(Br)cc1` (mixture of isomers) here?
The IC50 was 0.279 µM.

Which IC50 does the source give for `N[C@@]1(Cc2ccccc2)C[C@@H]1c1ccc(Cl)cc1` (mixture of isomers) here?
The IC50 was 0.23 µM.

For `N[C@@]1(Cc2ccccc2)C[C@@H]1c1ccc(F)cc1` (mixture of isomers), which IC50 is on record?
Its IC50 is 1.05 µM.

With `N[C@@]1(c2ccccc2)C[C@@H]1c1ccc(Cl)cc1` (mixture of isomers) as the molecule, how does the IC50 read?
The IC50 was 0.554 µM.

How did the IC50 turn out when `CC[C@]1(N)C[C@@H]1c1ccccc1Cl` (racemic) was run?
Its IC50 is 0.258 µM.

With `CC[C@]1(N)C[C@@H]1c1ccc(C(F)(F)F)cc1` (racemic) as the molecule, how does the IC50 read?
The IC50 was 0.248 µM.

Which IC50 does the source give for `CC[C@]1(N)C[C@@H]1c1cccc(C(F)(F)F)c1` (racemic) here?
The IC50 was 0.118 µM.

How did the IC50 turn out when `CC[C@]1(N)C[C@@H]1c1cccc(Cl)c1` (racemic) was run?
The IC50 was 0.038 µM.

With `CC[C@]1(N)C[C@@H]1c1cccc(Br)c1` (racemic) as the molecule, how does the IC50 read?
Its IC50 is 0.031 µM.

`N[C@@]1(CCc2ccccc2)C[C@@H]1c1ccc(Br)cc1` (racemic) was tested. Which IC50 did it give?
Its IC50 is 0.101 µM.

How did the IC50 turn out when `N[C@@]1(CCc2ccccc2)C[C@@H]1c1ccc(Cl)cc1` (racemic) was run?
Its IC50 is 0.096 µM.

With `N[C@@]1(Cc2ccc3ccccc3c2)C[C@@H]1c1cccc(Br)c1` (racemic) as the molecule, how does the IC50 read?
Its IC50 is 0.251 µM.

With `N[C@@]1(Cc2ccc3ccccc3c2)C[C@@H]1c1cccc(Cl)c1` (racemic) as the molecule, how does the IC50 read?
Its IC50 is 0.158 µM.

How did the IC50 turn out when `N[C@@]1(Cc2ccc3ccccc3c2)C[C@@H]1c1ccc(F)cc1` (racemic) was run?
The IC50 was 0.642 µM.

Which IC50 does the source give for `N[C@@]1(Cc2ccc3ccccc3c2)C[C@@H]1c1ccc(Cl)cc1` (racemic) here?
Its IC50 is 0.263 µM.

For `N[C@@]1(Cc2ccccc2)C[C@@H]1c1ccc(Br)cc1` (racemic), which IC50 is on record?
Its IC50 is 0.187 µM.

`N[C@@]1(c2ccccc2)C[C@@H]1c1ccc(Br)cc1` (racemic) was tested. Which IC50 did it give?
The IC50 was 0.047 µM.

How did the IC50 turn out when `CC[C@]1(N)C[C@@H]1c1ccc(OC(F)(F)F)cc1` (racemic) was run?
Its IC50 is 1.16 µM.

How did the IC50 turn out when `CC[C@]1(N)C[C@@H]1c1ccc(Br)c(F)c1` (racemic) was run?
The IC50 was 0.035 µM.

With `CC[C@]1(N)C[C@@H]1c1ccccc1F` (racemic) as the molecule, how does the IC50 read?
The IC50 was 0.352 µM.
